Assay results: ChEMBL document CHEMBL1629475, “Synthesis of new chalcone derivatives containing a rhodanine-3-acetic acid moiety with potential anti-bacterial activity” (2010)
Converted amounts (≈) assume the structure as drawn. The source made the active and inactive calls. The rule behind the calls is not given here.

Legend:
Staphylococcus aureus [1] = assay: Antibacterial activity against Staphylococcus aureus KCTC 209 after 20 hrs by twofold serial dilution technique; assay type: functional; settings: KCTC 209, 20 h
Summary of the method: (§1)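 Inoculum was 10⁵ CFU/mL. MIC was read after 20 h at 37 °C. The MRSA and QRSA strains were multidrug-resistant clinical isolates. Oxacillin and norfloxacin served as positive controls.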

Escherichia coli [2] = assay: Antibacterial activity against Escherichia coli 1356 after 20 hrs by twofold serial dilution technique; assay type: functional; settings: Escherichia coli, 1356, 20 h; summary of the method: as §1
Escherichia coli [3] = assay: Antibacterial activity against Escherichia coli 1924 after 20 hrs by twofold serial dilution technique; assay type: functional; settings: Escherichia coli, 1924, 20 h; summary of the method: as §1
Escherichia coli [4] = assay: Antibacterial activity against Escherichia coli 1924 at 64 ug/ml; assay type: functional, organism-based
Streptococcus mutans [5] = assay: Antibacterial activity against Streptococcus mutans KCTC 3065 after 20 hrs by twofold serial dilution technique; assay type: functional; settings: KCTC 3065, 20 h
Summary of the method: (§2)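 Inoculum was 10⁵ CFU/mL, and MIC was read after incubation at 37 °C for 20 h. Oxacillin and norfloxacin were the positive controls.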

Staphylococcus aureus [6] = assay: Antibacterial activity against Staphylococcus aureus RN 4220 after 20 hrs by twofold serial dilution technique; assay type: functional; settings: RN 4220, 20 h; summary of the method: as §1
Streptococcus mutans [7] = assay: Antibacterial activity against Streptococcus mutans KCTC 3289 after 20 hrs by twofold serial dilution technique; assay type: functional; settings: KCTC 3289, 20 h; summary of the method: as §2
Escherichia coli [8] = assay: Antibacterial activity against Escherichia coli 1356 at 64 ug/ml; assay type: functional, organism-based
Staphylococcus aureus [9] = assay: Antibacterial activity against Staphylococcus aureus KCTC 503 after 20 hrs by twofold serial dilution technique; assay type: functional; settings: KCTC 503, 20 h; summary of the method: as §1
Staphylococcus aureus [10] = assay: Antibacterial activity against Staphylococcus aureus MRSA CCARM 3506 after 20 hrs by twofold serial dilution technique; assay type: functional; settings: MRSA CCARM 3506, 20 h; summary of the method: as §1
Staphylococcus aureus [11] = assay: Antibacterial activity against Staphylococcus aureus QRSA CCARM 3519 after 20 hrs by twofold serial dilution technique; assay type: functional; settings: QRSA CCARM 3519, 20 h; summary of the method: as §1
Staphylococcus aureus [12] = assay: Antibacterial activity against Staphylococcus aureus QRSA CCARM 3505 after 20 hrs by twofold serial dilution technique; assay type: functional; settings: QRSA CCARM 3505, 20 h; summary of the method: as §1
Staphylococcus aureus [13] = assay: Antibacterial activity against Staphylococcus aureus MRSA CCARM 3167 after 20 hrs by twofold serial dilution technique; assay type: functional; settings: MRSA CCARM 3167, 20 h; summary of the method: as §1

| SMILES | MIC (Staphylococcus aureus [1]) [µg/mL] | MIC (Escherichia coli [2]) [µg/mL] | MIC (Escherichia coli [3]) [µg/mL] | Activity (Escherichia coli [4]) | MIC (Streptococcus mutans [5]) [µg/mL] | MIC (Staphylococcus aureus [6]) [µg/mL] | MIC (Streptococcus mutans [7]) [µg/mL] | Activity (Escherichia coli [8]) | MIC (Staphylococcus aureus [9]) [µg/mL] | MIC (Staphylococcus aureus [10]) [µg/mL] | MIC (Staphylococcus aureus [11]) [µg/mL] | MIC (Staphylococcus aureus [12]) [µg/mL] | MIC (Staphylococcus aureus [13]) [µg/mL] |
| --- | --- | --- | --- | --- | --- | --- | --- | --- | --- | --- | --- | --- | --- |
| O=C(O)CN1C(=O)/C(=C\c2ccc(/C=C/C(=O)c3ccccc3)cc2)SC1=S | 32 (≈ 78.1 µM) | > 64 | > 64 | inactive | 64 (≈ 156 µM) | 32 (≈ 78.1 µM) | 64 (≈ 156 µM) | inactive | 32 (≈ 78.1 µM) |  |  |  |  |
| O=C(O)CN1C(=O)/C(=C\c2ccc(/C=C/C(=O)c3ccc(Br)cc3)cc2)SC1=S | 4 (≈ 8.19 µM) | > 64 | > 64 | inactive | 4 (≈ 8.19 µM) | 4 (≈ 8.19 µM) | 4 (≈ 8.19 µM) | inactive | 4 (≈ 8.19 µM) | 4 (≈ 8.19 µM) | 4 (≈ 8.19 µM) | 4 (≈ 8.19 µM) | 4 (≈ 8.19 µM) |
| Cc1onc(-c2ccccc2)c1C(=O)N[C@@H]1C(=O)N2[C@@H]1SC(C)(C)[C@@H]2C(=O)O [OXACILLIN] | 1 (≈ 2.49 µM) | > 64 | > 64 |  | 1 (≈ 2.49 µM) | 1 (≈ 2.49 µM) | 1 (≈ 2.49 µM) |  | 1 (≈ 2.49 µM) | > 64 | 1 (≈ 2.49 µM) | 1 (≈ 2.49 µM) | > 64 |
| O=C(O)CN1C(=O)/C(=C\c2ccc(/C=C/C(=O)c3ccc([N+](=O)[O-])cc3)cc2)SC1=S | 4 (≈ 8.8 µM) | > 64 | > 64 | inactive | 8 (≈ 17.6 µM) | 4 (≈ 8.8 µM) | 8 (≈ 17.6 µM) | inactive | 4 (≈ 8.8 µM) | 4 (≈ 8.8 µM) | 4 (≈ 8.8 µM) | 4 (≈ 8.8 µM) | 4 (≈ 8.8 µM) |
| O=C(O)CN1C(=O)/C(=C\c2ccc(/C=C/C(=O)c3ccc(F)cc3)cc2)SC1=S | 4 (≈ 9.36 µM) | > 64 | > 64 | inactive | 4 (≈ 9.36 µM) | 4 (≈ 9.36 µM) | 4 (≈ 9.36 µM) | inactive | 4 (≈ 9.36 µM) | 4 (≈ 9.36 µM) | 4 (≈ 9.36 µM) | 4 (≈ 9.36 µM) | 4 (≈ 9.36 µM) |
| O=Cc1ccc(/C=C/C(=O)c2ccc(Cl)cc2Cl)cc1 | 64 (≈ 210 µM) | > 64 | > 64 | inactive | > 64 | 64 (≈ 210 µM) | > 64 | inactive | 64 (≈ 210 µM) |  |  |  |  |
| O=C(O)CN1C(=O)/C(=C\c2ccc(/C=C/C(=O)c3cccc(Cl)c3)cc2)SC1=S | 64 (≈ 144 µM) | > 64 | > 64 | inactive | 64 (≈ 144 µM) | 64 (≈ 144 µM) | 64 (≈ 144 µM) | inactive | 64 (≈ 144 µM) |  |  |  |  |
| Cc1ccc(C(=O)/C=C/c2ccc(/C=C3/SC(=S)N(CC(=O)O)C3=O)cc2)c(C)c1 | 4 (≈ 9.14 µM) | > 64 | > 64 | inactive | 4 (≈ 9.14 µM) | 4 (≈ 9.14 µM) | 8 (≈ 18.3 µM) | inactive | 4 (≈ 9.14 µM) | 4 (≈ 9.14 µM) | 4 (≈ 9.14 µM) | 4 (≈ 9.14 µM) | 4 (≈ 9.14 µM) |
| CC(=O)Nc1ccc(C(=O)/C=C/c2ccc(/C=C3/SC(=S)N(CC(=O)O)C3=O)cc2)cc1 | > 64 | > 64 | > 64 | inactive | > 64 | > 64 | > 64 | inactive | > 64 |  |  |  |  |
| Cc1ccc(C(=O)/C=C/c2ccc(/C=C3/SC(=S)N(CC(=O)O)C3=O)cc2)cc1 | 64 (≈ 151 µM) | > 64 | > 64 | inactive | 64 (≈ 151 µM) | 64 (≈ 151 µM) | 64 (≈ 151 µM) | inactive | 64 (≈ 151 µM) |  |  |  |  |
| CCn1cc(C(=O)O)c(=O)c2cc(F)c(N3CCNCC3)cc21 [NORFLOXACIN] | 4 (≈ 12.5 µM) | 16 (≈ 50.1 µM) | 16 (≈ 50.1 µM) |  | 1 (≈ 3.13 µM) | 2 (≈ 6.26 µM) | 1 (≈ 3.13 µM) |  | 2 (≈ 6.26 µM) | 4 (≈ 12.5 µM) | > 64 | > 64 | 8 (≈ 25.1 µM) |
| COc1cccc(C(=O)/C=C/c2ccc(/C=C3/SC(=S)N(CC(=O)O)C3=O)cc2)c1 | 8 (≈ 18.2 µM) | > 64 | > 64 | inactive | 8 (≈ 18.2 µM) | 8 (≈ 18.2 µM) | 8 (≈ 18.2 µM) | inactive | 8 (≈ 18.2 µM) | 8 (≈ 18.2 µM) | 8 (≈ 18.2 µM) | 8 (≈ 18.2 µM) | 8 (≈ 18.2 µM) |
| COCOc1cccc(C(=O)/C=C/c2ccc(/C=C3/SC(=S)N(CC(=O)O)C3=O)cc2)c1 | > 64 | > 64 | > 64 | inactive | > 64 | > 64 | > 64 | inactive | > 64 |  |  |  |  |
| COCOc1ccc(C(=O)/C=C/c2ccc(/C=C3/SC(=S)N(CC(=O)O)C3=O)cc2)cc1 | > 64 | > 64 | > 64 | inactive | > 64 | > 64 | > 64 | inactive | > 64 |  |  |  |  |
| O=C(O)CN1C(=O)/C(=C\c2ccc(/C=C/C(=O)c3ccc(Cl)cc3Cl)cc2)SC1=S | 2 (≈ 4.18 µM) | > 64 | > 64 | inactive | 2 (≈ 4.18 µM) | 2 (≈ 4.18 µM) | 2 (≈ 4.18 µM) | inactive | 2 (≈ 4.18 µM) | 2 (≈ 4.18 µM) | 2 (≈ 4.18 µM) | 2 (≈ 4.18 µM) | 2 (≈ 4.18 µM) |
| COc1ccc(C(=O)/C=C/c2ccc(/C=C3/SC(=S)N(CC(=O)O)C3=O)cc2)cc1 | 64 (≈ 146 µM) | > 64 | > 64 | inactive | 64 (≈ 146 µM) | 64 (≈ 146 µM) | 64 (≈ 146 µM) | inactive | 64 (≈ 146 µM) |  |  |  |  |
| O=C(O)CN1C(=O)/C(=C\c2ccc(/C=C/C(=O)c3cccc(F)c3)cc2)SC1=S | 64 (≈ 150 µM) | > 64 | > 64 | inactive | 64 (≈ 150 µM) | 64 (≈ 150 µM) | 64 (≈ 150 µM) | inactive | 64 (≈ 150 µM) |  |  |  |  |
